Assay [1] concerns RWP1 cells. As to the kind of experiment: Downstream effects of peptide expression, Western blot, RWP1. It is filed as cell-based, human. (A western blot detects proteins with antibodies after separation by electrophoresis.)
For another assay, the system named is Panc 02.03 cells. The assay can be described thus: Downstream effects of peptide expression, Western blot, Panc 02.03. It counts as cell-based.
The subject of another assay is HEK293T cells. The assay can be described thus: Downstream effects of peptide expression, Western blot, HEK293T. It counts as cell-based, human.
For assay [2], the system named is AKT (S473) phosphorylation in RWP1 cells. The assay can be described thus: Serum-induced AKT. It is filed as cell-based, human. Conditions: RWP1 starved 24 hours, 10% FBS for 20 minutes; Western blot. The procedure, abridged: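 Peptide expressed or not in RWP1 cells, which were starved 24 h and then given 10% FBS for 20 min. Lysate proteins run on 10% Bis-Tris SDS-PAGE and transferred to PVDF. Blots probed with anti-AKT (1:1000) or anti-phospho-AKT S473 (1:1000), then HRP secondary (1:2500), with ECL detection. Paired with HEK293T cells treated the same way.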

The subject of another assay is SFN. As to the kind of experiment: shRNA-induced cell viability rescue, SFN knockdown. It counts as cell-based. Conditions: shRNA cells transfected with peptide; triplicate.
The test system of a further assay is Mia Paca-2 cells. As to the kind of experiment: Downstream effects of peptide expression, Western blot, Mia Paca-2. It is filed as cell-based.
Assay [3] in a line: Downstream effect of peptide, gels of Fig. 4 and Supplementary Fig. 7. It counts as cell-based. Conditions: triplicate; cell line not stated.
A further assay deals with cell cycle. The assay can be described thus: FACS analysis of cell cycle. It counts as cell-based. Conditions: triplicate. In general terms: In flow cytometry, cells or beads pass a laser one at a time.
The subject of another assay is GCHFR. As to the kind of experiment: shRNA-induced cell viability rescue, GCHFR knockdown. It is filed as cell-based. Conditions: shRNA cells transfected with peptide; triplicate.
Assay [4] relates to MDM2. As to the kind of experiment: FRET microscopy, peptide-GFP and MDM2-mCherry. It counts as binding. The note with it: HEK293T cells, confocal FRET microscopy, 48 h after transfection. The procedure, abridged:
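HEK293T cells were seeded at 5 × 10^4 per well on poly-L-lysine-coated glass coverslips and kept at 37°C in 5% CO2. They were co-transfected with GFP-fused peptide and mCherry-fused target, then fixed with 4% paraformaldehyde 48 h later, washed in PBS and imaged by confocal FRET microscopy at room temperature. Laser power and PMT gain were held constant. […] excitation was used with FRET detection at […]. Net FRET was obtained by subtracting GFP bleed-through and mCherry direct emission. Controls expressed GFP and/or mCherry alone.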

For assay [5], the system named is MDM2. The assay can be described thus: shRNA-induced cell viability rescue, MDM2 knockdown. It counts as cell-based. The note with it: shRNA cells transfected with peptide; triplicate.
Assay [6] deals with RWP1 cells. The assay can be described thus: Cell viability with synthetic lipidated peptides, RWP1. Conditions: duplicate. It counts as cell-based, human.

We go through nine substances from publication PMC5756068 (Nature chemical biology, 2016).

As to KFFCTIL, the p21 level entry in the assay with RWP1 cells [1] and with Panc 02.03 cells was “increased the expression of p21” each time. Further, the “phospho-AKT (S473) level” value in the assay with RWP1 cells [1] is reported as “decrease of the level of phospho-AKT (S473)”; with Panc 02.03 cells, “decrease of the level of phospho-AKT (S473)”; with HEK293T cells it was “did not affect the level of phospho-AKT”. Further, the “serum-induced AKT phosphorylation” value in assay [2] is “inhibited the increase in AKT phosphorylation”.
As to TEGPDSD, the “rescue of peptide phenotype by knockdown of SFN” value with SFN was “showed rescue of the peptide phenotype”. Moreover, in the assay on RWP1 cells [1], the cdc2 expression entry is “reduced expression of both cyclin B1 and cdc2”; the “cyclin A2 expression” value is “increase of cyclin A2 expression”; the “cyclin B1 expression” value is “reduced expression of both cyclin B1 and cdc2”. In the assay on Panc 02.03 cells, the “cyclin A2 expression” value is reported as “increase of cyclin A2 expression”. Also, in the assay with Mia Paca-2 cells, the cdc2 expression entry was “reduced expression of both cyclin B1 and cdc2”; the “cyclin A2 expression” value is on record as “increase of cyclin A2 expression”; the “cyclin B1 expression” value is “reduced expression of both cyclin B1 and cdc2”. Also, in [3], the cdc2 level entry was “decrease in cyclin B1 and cdc2 levels”; the “cyclin A level” value is listed as “increase in cyclin A”; the “cyclin B1 level” value is “decrease in cyclin B1 and cdc2 levels”. Moreover, in the assay with cell cycle (FACS, DAPI, 24, 72 and 120 hours, cell line not stated), the “effect on cell cycle” value is reported as “cell cycle arrest in G2”. Moreover, the “percentage of GFP positive cells vs GFP alone” value in the assay on cell cycle (different time points) is reported as “similar”.
In the case of RTLSQLYCSYGPLT, in the assay with RWP1 cells [1], the p21 level entry was “increases the expression of p53 and p21”; the p53 level entry was “increases the expression of p53 and p21”. In the assay with Panc 02.03 cells, the p21 level result is “increases the expression of p53 and p21”; the p53 level entry was “increases the expression of p53 and p21”.
With VWCLHKE, the “rescue of peptide phenotype by knockdown of GCHFR” value in the assay with GCHFR was “showed rescue of the peptide phenotype”.
On to ETFSDLW, for which, in the assay on MDM2 [4], the “FRET signal with MDM2” value is given as “Positive FRET signals”. The “rescue of peptide phenotype by knockdown of MDM2” value in the assay on MDM2 [5] is “showed rescue of the peptide phenotype”. For the same substance, the p21 level result with RWP1 cells [1], with Panc 02.03 cells and in the assay with Mia Paca-2 cells was “increase in p21 levels” each time. Moreover, the p53 level entry in the assay with RWP1 cells [1], with Panc 02.03 cells and in the assay with Mia Paca-2 cells was “decrease in degradation of p53” each time. The P53 level result in assay [3] was “increasing P53 levels”.
For the substance PSSLAYSLKKH, the p21 level entry is “accumulation of p53 and p21” with RWP1 cells [1]; “accumulation of p53 and p21” in the assay with Panc 02.03 cells; “accumulation of p53 and p21” in the assay on Mia Paca-2 cells; “did not affect the level of p53 and p21” in the assay on HEK293T cells. Further, the p53 level result in the assay on RWP1 cells [1] was “accumulation of p53 and p21”; in the assay on Panc 02.03 cells it was “accumulation of p53 and p21”; in the assay on Mia Paca-2 cells it was “accumulation of p53 and p21”; in the assay with HEK293T cells, “did not affect the level of p53 and p21”.
As for Pal-NPFREKKFFCTIL-NH2 [GNG4-1], in the assay on RWP1 cells [6], the “effect on cell viability (in words)” value was “strong dosage dependent effects on cell viability”.
Pal-RTLSQLYCSYGPLT-OH [MUS81-1]: the “effect on cell viability (in words)” value in the assay with RWP1 cells [6] is “strong dosage dependent effects on cell viability”.
On to Pal-PSSLAYSLKKH-OH [INCENP-1], for which, in the assay with RWP1 cells [6], the “effect on cell viability (in words)” value is recorded as “strong dosage dependent effects on cell viability”.
